dFosB activator – activators of mouse delta FosB homodimer. activation, % at 25 µM. 340,000 tested, 0.99% active. purified delta FosB, TAMRA-CDK5 oligo fluorescence polarization; percent of positive-control signal above neutral wells. P13346;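 active = mean activation above about 17%, with every replicate also reaching it, limit read from the data, passing the limit was not always enough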
AF4-AF9 inh – MLL-AF4/AF9 protein interaction inhibition | P42568 | AlphaScreen, biotin-AF4 peptide binding to FLAG-AF9 | inhibition, % at 10 µM | 350,000 tested, 0.47% active;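 active = every replicate reaching a set inhibition limit, whatever the replicate mean, cut at about 25% in these data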;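 note: 0% = plate neutral control median and 100% = total signal loss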
S100A4 inh HTS – inhibitors of human S100A4 binding to myosin IIA peptide | S100A4/TAMRA-MyoIIA peptide fluorescence polarization | inhibition, % at 10.7 µM | 360,000 tested, 0.14% active;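 active = mean inhibition of at least 70% across replicates, with every replicate also reaching that level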
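Test system: S100A4 monomer protein. Medium: HEPES buffer with Ca2+, pH 7.2. Reagent: fluorescent myosin IIA peptide, 5 nM. Compound dosing: single-point compound testing. Timing: 5 min between mix addition and reading. Benchmarks: DMSO neutral and TFP positive wells.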
RAD54 branch – RAD54 (human) branch migration inhibition; RAD54 Holliday junction branch migration, FAM/BHQ fluorescence; inhibition, % at 10.4 µM; 360,000 tested, 0.14% active; AID 602329;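 active = mean normalized replicate activity at least 40 and at least half of replicates scoring 40 or more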;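 note: 0% = median of neutral control wells and 100% = median of positive control wells; inhibitors cause a drop in the FAM fluorescence signal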
Target sequence (Q92698 whole entry, looked up): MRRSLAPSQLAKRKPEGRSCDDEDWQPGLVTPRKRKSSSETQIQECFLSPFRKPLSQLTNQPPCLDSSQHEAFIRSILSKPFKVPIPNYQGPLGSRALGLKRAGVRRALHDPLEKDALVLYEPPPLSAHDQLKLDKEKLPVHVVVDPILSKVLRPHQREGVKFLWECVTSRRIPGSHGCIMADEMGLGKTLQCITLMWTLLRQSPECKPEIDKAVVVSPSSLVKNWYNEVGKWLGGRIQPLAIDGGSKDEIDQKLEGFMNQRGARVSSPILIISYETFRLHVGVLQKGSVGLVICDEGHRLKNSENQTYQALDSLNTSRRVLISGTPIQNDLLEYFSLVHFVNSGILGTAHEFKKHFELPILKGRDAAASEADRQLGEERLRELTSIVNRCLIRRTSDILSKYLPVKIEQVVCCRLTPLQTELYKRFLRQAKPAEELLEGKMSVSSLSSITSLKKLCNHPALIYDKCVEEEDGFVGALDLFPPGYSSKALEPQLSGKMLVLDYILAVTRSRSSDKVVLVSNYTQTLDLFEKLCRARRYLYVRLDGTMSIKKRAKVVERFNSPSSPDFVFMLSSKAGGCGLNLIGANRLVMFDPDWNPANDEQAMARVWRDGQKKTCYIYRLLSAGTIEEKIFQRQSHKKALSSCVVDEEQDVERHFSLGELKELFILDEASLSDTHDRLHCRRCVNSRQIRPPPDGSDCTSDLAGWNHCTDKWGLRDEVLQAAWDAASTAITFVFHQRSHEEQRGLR
RAD52 inh – RAD52 (human) annealing inhibition. P43351. recombinant RAD52 DNA annealing, FRET fluorescence. inhibition, % at 18.7 µM. 360,000 tested, 0.46% active. AID 651710;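 active = every replicate showing at least 50% inhibition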
* marks the source's active call; other numbers are inactive results; i = inactive; / = no result shown. In the library only some 1.5% were active in any assay of this set; here they are far more common.

SMILES | dFosB activator | AF4-AF9 inh | S100A4 inh HTS | RAD54 branch | RAD52 inh
COc1ccc2c3c([nH]c2c1)[C@H](CO)N(C(=O)Nc1cccc(F)c1)CC31CN(CC2CC2)C1 | / | 29* | 12 | / | 2
O=C(C1CCC1)N1CC2(C1)[C@H](c1ccccc1)[C@@H](CO)N2C(=O)c1ccccn1 | / | 0 | 4 | / | 0
OC[C@@H]1[C@H](c2ccc(C#Cc3cccnc3)cc2)[C@H]2CN(Cc3ccccc3F)CCCCN12 | / | 10 | 1 | 3 | 54*
CCC(=O)N(C)C[C@H]1Oc2cc(C#CCC3CCCC3)ccc2S(=O)(=O)N([C@@H](C)CO)C[C@H]1C | / | -2 | 13 | 8 | -2
CC[N+](CC)(CC)CCOc1ccc(/C=C/c2ccccc2)cc1 | 5 | 13 | 2 | -4 | 32
COc1ccc(-c2cc(C)no2)cc1S(=O)(=O)NCCc1ccco1 | -3 | 26* | -5 | 3 | -22
C[C@@H]1CN([C@H](C)CO)C(=O)c2c(c3ccccc3n2C)-c2ccccc2CO[C@@H]1CN(C)Cc1ccc2c(c1)OCCN2C | / | 50* | 6 | / | 45
CN1C(=O)NC(c2ccccc2[N+](=O)[O-])C2=C1CCCC2=O (stereo unspecified) | -38 | -3 | 117* | -42 | -423
CN1CCN(C(=O)C[C@H]2CC[C@H](NC(=O)Nc3ccccc3F)[C@@H](CO)O2)CC1 | / | -1 | -12 | -11 | 4
O=C(COc1ccc2ccc(=O)oc2c1)Nc1ccc(N2CCCCC2)cc1 | -7 | 47* | 7 | 0 | 66*
C/C=C/c1cnc2c(c1)C(=O)N([C@H](C)CO)C[C@H](C)[C@H](CN(C)C(=O)c1ccc3c(c1)OCO3)O2 | / | -7 | -10 | 0 | -9
Nc1ccc2nc(CCCCCCc3nc4ccc(N)cc4[nH]3)[nH]c2c1 | 5 | 5 | -10 | 7 | -9
COc1cccc(NC(=O)N[C@H]2C=C[C@H](CC(=O)Nc3ccccc3)O[C@@H]2CO)c1 | / | -1 | 1 | -8 | -1
Cc1nnc(SCC(=O)Nc2nsc(-c3ccccc3)n2)s1 | -3 | / | / | 2 | /
CO[C@H]1CN(C)C(=O)c2cc(NC(=O)Nc3ccc(C(F)(F)F)cc3)ccc2OC[C@H](C)NC[C@H]1C | / | -6 | 136* | 9 | 30
CCC(=O)N1[C@@H]2c3ccc(-c4ccncc4)c(=O)n3C[C@H]1[C@H](CO)[C@H]2C(=O)NC1Cc2ccccc2C1 | / | -11 | 154* | 1 | 15
O=C(C[C@@H]1C[C@@H]2c3cc(NC(=O)Cc4ccncc4)ccc3O[C@@H]2[C@@H](CO)O1)NCC1CC1 | / | -1 | -2 | 12 | -15
CCN(CC)CCCNC(=O)C(C)n1nc(C)c2sc3ccccc3c2c1=O (stereo unspecified) | -2 | / | / | / | /
O=C(C[C@@H]1CC[C@H]2[C@@H](COC[C@@H](O)CN2C(=O)Nc2ccc(C(F)(F)F)cc2)O1)NCC1CCCCC1 | / | -1 | 0 | -3 | 8
CN1CCN(C(=O)C[C@@H]2CC[C@@H]3[C@@H](COc4ccc(NC(=O)C5CCC5)cc4C(=O)N3C)O2)CC1 | / | 1 | 14 | / | 1
CCN1CCN(C(=O)CCCn2c(C)c3cnn(-c4ccccc4)c(=O)c3c2C)CC1 | -6 | 3 | -5 | -1 | -8
COc1cc(/C=C2\SC(=S)N(C(Cc3ccccc3)C(=O)O)C2=O)ccc1O (stereo unspecified) | 18* | -16 | -12 | / | i
COc1ccc(CN(C)C[C@H]2Oc3c(NS(=O)(=O)c4ccc(F)cc4)cccc3C(=O)N([C@@H](C)CO)C[C@@H]2C)cc1 | / | -1 | 3 | -5 | -3
COc1cc(CN2CC3(CN(C(=O)NC(C)C)C3)c3c(n(C)c4cc(OC)ccc34)[C@@H]2CO)cc(OC)c1 | / | 1 | 0 | / | -21
O=C1C(N2CCOCC2)=Cc2cccc3cccc1c23 | / | 2 | 90* | -7 | i
O=S(=O)(c1ccc(F)cc1)N1CCCCN2[C@@H](CO)[C@@H](c3ccc(-c4ccccc4F)cc3)[C@@H]2C1 | / | 0 | 1 | 2 | 60*
COc1ccccc1-c1ccc2c(c1)O[C@H](CN(C)C(C)=O)[C@@H](C)CN([C@@H](C)CO)S2(=O)=O | / | -6 | 123* | 4 | 17
Oc1ccc(/C=C/c2ccc3cccc(O)c3n2)cc1Br | 2 | 26* | 2 | -2 | -14

From PubChem
